PMC10795913 (The Journal of Clinical Endocrinology and Metabolism, 2023)
Marks after values point to notes of the source that are not given here.

Assays:
[1] = target: T1, GIPR (Homo sapiens, UniProt P48546); experiment: Cell-based assay for NAb against TZP activity on GIPR; format: in vivo; conditions: N = 5025
T1 sequence (P48546 22-466): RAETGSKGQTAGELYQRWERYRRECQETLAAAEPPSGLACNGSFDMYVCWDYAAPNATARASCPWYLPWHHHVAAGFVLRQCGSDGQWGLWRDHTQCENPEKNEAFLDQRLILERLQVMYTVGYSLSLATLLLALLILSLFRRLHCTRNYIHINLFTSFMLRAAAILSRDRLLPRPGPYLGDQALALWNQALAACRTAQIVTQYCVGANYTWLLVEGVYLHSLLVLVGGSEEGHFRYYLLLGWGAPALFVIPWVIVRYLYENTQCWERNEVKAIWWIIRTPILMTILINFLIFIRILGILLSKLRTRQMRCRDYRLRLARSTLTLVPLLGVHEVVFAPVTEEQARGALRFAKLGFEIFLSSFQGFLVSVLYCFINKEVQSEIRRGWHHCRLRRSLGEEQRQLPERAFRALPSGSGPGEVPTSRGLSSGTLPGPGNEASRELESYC

[2] = target: T2, native GIP (nGIP) (Homo sapiens, UniProt P09681); experiment: Cross-reactive ADA binding to nGIP; format: in vivo; conditions: N = 5025
T2 sequence (P09681 52-93 limits assumed): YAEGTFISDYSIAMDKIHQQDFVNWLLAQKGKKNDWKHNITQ

[3] = tested on: patients with type 2 diabetes; experiment: Antidrug antibody; format: in vivo, human
[4] = tested on: native GLP-1 (nGLP-1); experiment: Cross-reactive ADA binding to nGLP-1; format: in vivo, human; conditions: N = 5025
[5] = Tirzepatide pharmacokinetics; format: in vivo, human
[6] = target: GLP-1R (Homo sapiens, UniProt P43220); experiment: Cell-based assay for NAb against TZP activity on GLP-1R; format: in vivo; conditions: N = 5025
[7] = tested on: patients with type 2 diabetes; experiment: Hypersensitivity reactions by TE ADA status; format: in vivo, human
Outline: (§1)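 Hypersensitivity or injection site reactions during the planned treatment period were tabulated by dose group. Patients were split by treatment-emergent ADA status (TE ADA+ vs TE ADA–). Analysis was descriptive and non-randomized.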

[8] = tested on: patients with type 2 diabetes; experiment: Injection site reactions by TE ADA status; format: in vivo, human
Outline: as §1

[9] = tested on: patients; conditions: different assays, not directly comparable; cited from earlier work
[10] = TZP 5 mg, TE ADA status not evaluable
[11] = TZP 10 mg, TE ADA status not evaluable
[12] = TZP all doses, TE ADA status not evaluable

GLP-1R, sequence (P43220 24-463): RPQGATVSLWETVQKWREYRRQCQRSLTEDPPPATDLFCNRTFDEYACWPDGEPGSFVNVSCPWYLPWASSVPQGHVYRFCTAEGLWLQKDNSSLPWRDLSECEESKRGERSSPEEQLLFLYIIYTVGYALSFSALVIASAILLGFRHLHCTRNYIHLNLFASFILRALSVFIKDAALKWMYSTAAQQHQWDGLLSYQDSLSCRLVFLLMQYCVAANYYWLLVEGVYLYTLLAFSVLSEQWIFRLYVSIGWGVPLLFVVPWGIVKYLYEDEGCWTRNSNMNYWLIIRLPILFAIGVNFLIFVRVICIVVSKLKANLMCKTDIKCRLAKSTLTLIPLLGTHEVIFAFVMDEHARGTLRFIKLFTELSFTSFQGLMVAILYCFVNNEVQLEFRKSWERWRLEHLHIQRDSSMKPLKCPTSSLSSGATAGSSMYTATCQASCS

## CC[C@H](C)[C@H](NC(=O)[C@H](CC(C)C)NC(=O)[C@H](Cc1c[nH]c2ccccc12)NC(=O)[C@H](CCC(N)=O)NC(=O)[C@@H](NC(=O)[C@H](Cc1ccccc1)NC(=O)[C@H](C)NC(=O)[C@H](CCCCNC(=O)COCCOCCNC(=O)COCCOCCNC(=O)CC[C@H](NC(=O)CCCCCCCCCCCCCCCCCCC(=O)O)C(=O)O)NC(=O)[C@H](CCC(N)=O)NC(=O)[C@H](C)NC(=O)[C@@H](NC(=O)[C@H](CCCCN)NC(=O)[C@H](CC(=O)O)NC(=O)[C@H](CC(C)C)NC(=O)C(C)(C)NC(=O)[C@@H](NC(=O)[C@H](CO)NC(=O)[C@H](Cc1ccc(O)cc1)NC(=O)[C@H](CC(=O)O)NC(=O)[C@H](CO)NC(=O)[C@@H](NC(=O)[C@H](Cc1ccccc1)NC(=O)[C@@H](NC(=O)CNC(=O)[C@H](CCC(=O)O)NC(=O)C(C)(C)NC(=O)[C@@H](N)Cc1ccc(O)cc1)[C@@H](C)O)[C@@H](C)O)[C@@H](C)CC)[C@@H](C)CC)C(C)C)C(=O)N[C@@H](C)C(=O)NCC(=O)NCC(=O)N1CCC[C@H]1C(=O)N[C@@H](CO)C(=O)N[C@@H](CO)C(=O)NCC(=O)N[C@@H](C)C(=O)N1CCC[C@H]1C(=O)N1CCC[C@H]1C(=O)N1CCC[C@H]1C(=O)N[C@@H](CO)C(N)=O [tirzepatide]
[1]; baseline
  NAb against TZP activity on GIP R: 2 (<0.1) n (%)
[1]; postbaseline
  NAb against TZP activity on GIP R: 94 (1.9) n (%)
[2]; baseline
  Cross-reactive binding ADA to nGIP: 97 (1.9) n (%)
[2]; postbaseline
  Cross-reactive binding ADA to nGIP: 1705 (33.9) n (%)
[3]; SURPASS Japan-Combo, N 443
  Time to first TE ADA+ titer ≤4 wk: 1 (0.2) n (%)
  Time to first TE ADA+ titer ≤12 wk: 32 (7.2) n (%)
  Time to first TE ADA+ titer ≤40 wk: 209 (47.2) n (%)
  Time to first TE ADA+ titer ≤52 wk: 244 (55.1) n (%)
[3]; SURPASS Japan-Combo, N 443, flexibility of visit windows
  Time to first TE ADA+ titer ≤78 wk: 257 (58.0)^a n (%)
[3]; SURPASS Japan-Mono, N 476
  Time to first TE ADA+ titer ≤4 wk: 4 (0.8) n (%)
  Time to first TE ADA+ titer ≤12 wk: 51 (10.7) n (%)
  Time to first TE ADA+ titer ≤24 wk: 182 (38.2) n (%)
  Time to first TE ADA+ titer ≤40 wk: 278 (58.4) n (%)
  Time to first TE ADA+ titer ≤52 wk: 312 (65.5) n (%)
[3]; SURPASS Japan-Mono, N 476, flexibility of visit windows
  Time to first TE ADA+ titer ≤78 wk: 322 (67.6)^a n (%)
[3]; SURPASS-1, N 351
  Time to first TE ADA+ titer ≤4 wk: 0 n (%)
  Time to first TE ADA+ titer ≤12 wk: 16 (4.6) n (%)
  Time to first TE ADA+ titer ≤24 wk: 90 (25.6) n (%)
  Time to first TE ADA+ titer ≤40 wk: 155 (44.2) n (%)
[3]; SURPASS-1, N 351, flexibility of visit windows
  Time to first TE ADA+ titer ≤52 wk: 174 (49.6)^a n (%)
[3]; SURPASS-2, N 1393
  Time to first TE ADA+ titer ≤4 wk: 6 (0.4) n (%)
  Time to first TE ADA+ titer ≤12 wk: 91 (6.5) n (%)
  Time to first TE ADA+ titer ≤24 wk: 352 (25.3) n (%)
  Time to first TE ADA+ titer ≤40 wk: 639 (45.9) n (%)
[3]; SURPASS-2, N 1393, flexibility of visit windows
  Time to first TE ADA+ titer ≤52 wk: 704 (50.5)^a n (%)
[3]; SURPASS-3, N 1062
  Time to first TE ADA+ titer ≤4 wk: 12 (1.1) n (%)
  Time to first TE ADA+ titer ≤12 wk: 80 (7.5) n (%)
  Time to first TE ADA+ titer ≤24 wk: 266 (25.0) n (%)
  Time to first TE ADA+ titer ≤40 wk: 466 (43.9) n (%)
  Time to first TE ADA+ titer ≤52 wk: 518 (48.8) n (%)
[3]; SURPASS-3, N 1062, flexibility of visit windows
  Time to first TE ADA+ titer ≤78 wk: 536 (50.5)^a n (%)
[3]; SURPASS-4, N 956
  Time to first TE ADA+ titer ≤4 wk: 7 (0.7) n (%)
  Time to first TE ADA+ titer ≤12 wk: 62 (6.5) n (%)
  Time to first TE ADA+ titer ≤24 wk: 190 (19.9) n (%)
  Time to first TE ADA+ titer ≤40 wk: 300 (31.4) n (%)
  Time to first TE ADA+ titer ≤52 wk: 367 (38.4) n (%)
  Time to first TE ADA+ titer ≤78 wk: 389 (40.7) n (%)
  Time to first TE ADA+ titer ≤104 wk: 399 (41.7) n (%)
[3]; SURPASS-5, N 344
  Time to first TE ADA+ titer ≤4 wk: 3 (0.9) n (%)
  Time to first TE ADA+ titer ≤12 wk: 26 (7.6) n (%)
  Time to first TE ADA+ titer ≤24 wk: 89 (25.9) n (%)
  Time to first TE ADA+ titer ≤40 wk: 160 (46.5) n (%)
[3]; SURPASS-5, N 344, flexibility of visit windows
  Time to first TE ADA+ titer ≤52 wk: 178 (51.7)^a n (%)
[3]; baseline, 7 SURPASS phase 3 trials pooled, TE ADA-evaluable TZP-treated N = 5025
  Preexisting ADA: 353 (7.0) n (%)
[3]; postbaseline, 7 trials pooled, N = 5025
  TE ADA+: 2570 (51.1) n (%)
[4]; baseline
  Cross-reactive binding ADA to nGLP-1: 34 (0.7) n (%)
[4]; postbaseline
  Cross-reactive binding ADA to nGLP-1: 716 (14.2) n (%)
[5]; graphical comparison, ADA detected vs not detected and by titer
  Apparent clearance (CL/F): effect of ADA status or ADA titer: not affected
[5]; in vivo
  Relationship between NAb and TZP concentration: No relationship
[6]; baseline
  NAb against TZP activity on GLP-1 R: 2 (<0.1) n (%)
[6]; postbaseline
  NAb against TZP activity on GLP-1 R: 107 (2.1) n (%)
[7]; TZP 5 mg, TE ADA+, n 815
  Hypersensitivity reactions, %: 3.93%
  Hypersensitivity reactions, m (number of patients with specified reaction): 32
[7]; TZP 5 mg, TE ADA–, n 855
  Hypersensitivity reactions, %: 3.04%
  Hypersensitivity reactions, m (number of patients with specified reaction): 26
[7]; TZP 10 mg, TE ADA+, n 858
  Hypersensitivity reactions, %: 3.61%
  Hypersensitivity reactions, m (number of patients with specified reaction): 31
[7]; TZP 10 mg, TE ADA–, n 812
  Hypersensitivity reactions, %: 3.2%
  Hypersensitivity reactions, m (number of patients with specified reaction): 26
[7]; TZP 15 mg, TE ADA+, n 897
  Hypersensitivity reactions, %: 4.79%
  Hypersensitivity reactions, m (number of patients with specified reaction): 43
[7]; TZP 15 mg, TE ADA–, n 788
  Hypersensitivity reactions, %: 2.66%
  Hypersensitivity reactions, m (number of patients with specified reaction): 21
[7]; TZP all doses, TE ADA+, n 2570
  Hypersensitivity reactions, %: 4.12%
  Hypersensitivity reactions, m (number of patients with specified reaction): 106
[7]; TZP all doses, TE ADA–, n 2455
  Hypersensitivity reactions, %: 2.97%
  Hypersensitivity reactions, m (number of patients with specified reaction): 73
[7]; TZP-treated patients
  Anaphylactic reactions: No anaphylactic reactions
[7]; in vivo
  Severity of hypersensitivity events in TE ADA+ patients: mostly mild to moderate
[8]; [10]
  Injection site reactions, %: 0.06%
  Injection site reactions, m (number of patients with specified reaction): 1
[8]; TZP 5 mg, TE ADA+, n 815
  Injection site reactions, %: 3.07%
  Injection site reactions, m (number of patients with specified reaction): 25
[8]; TZP 5 mg, TE ADA–, n 855
  Injection site reactions, %: 0.82%
  Injection site reactions, m (number of patients with specified reaction): 7
[8]; [11]
  Injection site reactions, %: 0.06%
  Injection site reactions, m (number of patients with specified reaction): 1
[8]; TZP 10 mg, TE ADA+, n 858
  Injection site reactions, %: 4.43%
  Injection site reactions, m (number of patients with specified reaction): 38
[8]; TZP 10 mg, TE ADA–, n 812
  Injection site reactions, %: 0.86%
  Injection site reactions, m (number of patients with specified reaction): 7
[8]; TZP 15 mg, TE ADA status not evaluable
  Injection site reactions, m (number of patients with specified reaction): 0
[8]; TZP 15 mg, TE ADA+, n 897
  Injection site reactions, %: 6.24%
  Injection site reactions, m (number of patients with specified reaction): 56
[8]; TZP 15 mg, TE ADA–, n 788
  Injection site reactions, %: 0.51%
  Injection site reactions, m (number of patients with specified reaction): 4
[8]; [12]
  Injection site reactions, %: 0.04%
  Injection site reactions, m (number of patients with specified reaction): 2
[8]; TZP all doses, TE ADA+, n 2570
  Injection site reactions, %: 4.63%
  Injection site reactions, m (number of patients with specified reaction): 119
[8]; TZP all doses, TE ADA–, n 2455
  Injection site reactions, %: 0.73%
  Injection site reactions, m (number of patients with specified reaction): 18
[8]; all events
  Severity of injection site reactions: nonserious and nonsevere
[8]; all were TE ADA+
  Patients who discontinued study drug because of injection site reactions: Four

## liraglutide
[9]
  ADA incidence in published studies: up to 8.7%

## dulaglutide
[9]
  ADA incidence in published studies: up to 4.1%
